Data from ChEMBL document CHEMBL4257477, “5,6-Benzoflavones as cholesterol esterase inhibitors: synthesis, biological evaluation and docking studies” (Medchemcomm, 2018).
Active and inactive are the calls of the source. The rule behind the calls is not given here.

Tests used:
[1] = Inhibition of porcine CEase using para-nitrophenyl butyrate as substrate preincubated with substrate for 5 mins followed by enzyme addition by spectrophotometric method; design: species or system Sus scrofa
In short: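 Porcine cholesterol esterase (10 ng mL–1 final) was assayed in pH 7.0 phosphate/NaCl buffer with 6 mM taurocholate, 3% acetonitrile, and 20 μM p-nitrophenyl butyrate at 25 °C. Test compounds in DMSO were preincubated 5 min, then the enzyme was added and A405 was monitored. IC50 came from four concentrations (1, 5, 10, 25 nM), with means of triplicates.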

Sus scrofa [2] = organism: Sus scrofa; test: Inhibition of porcine CEase at 50 nM using para-nitrophenyl butyrate as substrate preincubated with substrate for 5 mins followed by enzyme addition by spectrophotometric method relative to control
Sus scrofa [3] = organism: Sus scrofa; test: Mixed-type inhibition of porcine CEase at 1 to 50 nM using para-nitrophenyl butyrate as substrate preincubated with substrate for 5 mins followed by enzyme addition by Lineweaver-Burk plot analysis

Row | SMILES | IC50 [1] [nM] | inhibition (Sus scrofa [2]) [%] | inhibition (Sus scrofa [3])
1 | O=c1cc(-c2cc(F)ccc2F)oc2ccc3ccccc3c12 | 1.08 | > 60 | 
2 | O=c1cc(-c2ccc(CCl)cc2)oc2ccc3ccccc3c12 | 22.2 | > 60 | 
3 | O=c1cc(-c2cccc(Cl)c2)oc2ccc3ccccc3c12 | 0.83 | > 60 | 
4 | O=c1cc(-c2ccc(F)c(F)c2)oc2ccc3ccccc3c12 | 1.15 | > 60 | 
5 | O=c1cc(-c2cc(F)ccc2C(F)(F)F)oc2ccc3ccccc3c12 | 27.8 | > 60 | 
6 | O=c1cc(-c2ccc(C(F)(F)F)cc2F)oc2ccc3ccccc3c12 | 23.1 | > 60 | 
7 | O=c1cc(-c2cccc(Br)c2)oc2ccc3ccccc3c12 | 6.01 | > 60 | 
8 | O=c1cc(-c2cc(F)cc(F)c2)oc2ccc3ccccc3c12 | 0.99 | > 60 | 
9 | O=c1cc(-c2ccc(F)cc2)oc2ccc3ccccc3c12 | 4.5 | > 60 | 
10 | O=c1cc(-c2ccc([N+](=O)[O-])cc2)oc2ccc3ccccc3c12 | 18 | > 60 | 
11 | O=c1cc(-c2ccc(Br)cc2)oc2ccc3ccccc3c12 | 8.15 | > 60 | 
12 | O=c1cc(-c2ccccc2F)oc2ccc3ccccc3c12 | 2.59 | > 60 | 
13 | O=c1cc(-c2cc(F)cc(C(F)(F)F)c2)oc2ccc3ccccc3c12 | 29.1 | > 60 | 
14 | O=c1cc(-c2cccc(F)c2)oc2ccc3ccccc3c12 | 3.9 | > 60 | 
15 | O=c1cc(-c2c(F)cccc2F)oc2ccc3ccccc3c12 | 1.19 | > 60 | 
16 | O=c1cc(-c2ccc(I)cc2)oc2ccc3ccccc3c12 | 13.1 | > 60 | 
17 | CCOP(=O)(OCC)Oc1cc(O)c2c(=O)cc(-c3ccccc3)oc2c1 | 0.72 |  | 
18 | O=c1cc(-c2cccc(Cl)c2Cl)oc2ccc3ccccc3c12 | 0.73 | > 60 | Active
19 | O=c1cc(-c2ccccc2Br)oc2ccc3ccccc3c12 | 4.69 | > 60 | 
20 | O=c1cc(-c2ccccc2I)oc2ccc3ccccc3c12 | 9.55 | > 60 | 
21 | O=c1cc(-c2cccc(CCl)c2)oc2ccc3ccccc3c12 | 20.1 | > 60 | 
22 | O=c1cc(-c2cc([N+](=O)[O-])cc([N+](=O)[O-])c2)oc2ccc3ccccc3c12 | 9.8 | > 60 | 
23 | O=c1cc(-c2c(F)cccc2C(F)(F)F)oc2ccc3ccccc3c12 | 29.2 | > 60 | 
24 | O=c1cc(-c2ccccc2)oc2ccc3ccccc3c12 [BETA-NAPHTHOFLAVONE] | 51.1 |  | 
25 | O=c1cc(-c2ccc(F)cc2F)oc2ccc3ccccc3c12 | 1.46 | > 60 | 
26 | O=c1cc(-c2cccc([N+](=O)[O-])c2)oc2ccc3ccccc3c12 | 16.4 | > 60 | 
27 | O=c1cc(-c2ccccc2C(F)(F)F)oc2ccc3ccccc3c12 | 31.4 | > 60 | 
